The record followed here is ChEMBL document CHEMBL1127659, “In vitro and in vivo activities of reduced-size antagonists of luteinizing hormone-releasing hormone” (J Med Chem, 1994).

Values after ≈ are worked out from the molar mass of the structure shown. Where a SMILES comes first, the peptide text is derived from it. [ ]: non-standard residue; d: D form. The star is where a group is joined. Propanoyl(3-(4-F-phenyl)) = O=C(CCc1ccc(F)cc1)*; Propanoyl(3-(4-Cl-Ph)) = O=C(CCc1ccc(Cl)cc1)*; dPhe(4-Cl) = N[C@H](Cc1ccc(Cl)cc1)C(=O)O; d1Nal = N[C@H](Cc1cccc2ccccc12)C(=O)O; d2Nal = N[C@H](Cc1ccc2ccccc2c1)C(=O)O; Lys(iPr) = CC(C)NCCCC[C@H](N)C(=O)O; NMeY = CN[C@@H](Cc1ccc(O)cc1)C(=O)O; d3Pal = N[C@H](Cc1cccnc1)C(=O)O; Nicotinoyl = O=C(c1cccnc1)*

The species named for one assay is Rattus norvegicus. Description: In vitro antagonistic potency against release of luteinizing hormone (LH) from cultured rat pituitary cells. In kind it is functional. To be noted: Pituitary gland cell, read-out: pA2 (converted). The procedure, abridged:
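Cultured rat pituitary cells, agonist-stimulated LH release. pA2 is the negative log of the antagonist concentration that makes a 2-fold higher agonist concentration necessary to release LH. Compounds tested as TFA salts.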
`CC(C)C[C@H](NC(=O)[C@@H](CCCCNC(=O)c1cccnc1)NC(=O)[C@H](Cc1ccc(O)cc1)N(C)C(=O)[C@H](CO)NC(=O)[C@@H](Cc1cccc2ccccc12)NC(=O)CCc1ccc(F)cc1)C(=O)N[C@@H](CCCCNC(C)C)C(=O)N1CCC[C@H]1C(=O)O`: the Kb was 7.76 nM.

For `CCNC(=O)[C@@H]1CCCN1C(=O)[C@H](CCCN=C(N)N)NC(=O)[C@H](CC(C)C)NC(=O)[C@@H](Cc1c[nH]c2ccccc12)NC(=O)[C@H](Cc1ccc(O)cc1)NC(=O)[C@H](CO)NC(=O)[C@H]1CCCN1C(=O)CCc1ccc(F)cc1`, the Kb was 2.4 nM.

In the case of `CCNC(=O)[C@@H]1CCCN1C(=O)[C@H](CCCN=C(N)N)NC(=O)[C@H](CC(C)C)NC(=O)[C@@H](Cc1c[nH]c2ccccc12)NC(=O)[C@H](Cc1ccc(O)cc1)NC(=O)[C@H](CO)NC(=O)[C@H](Cc1c[nH]c2ccccc12)NC(=O)CCc1ccc(F)cc1`, the Kb is 0.589 nM.

For `CCNC(=O)[C@@H]1CCCN1C(=O)[C@H](CCCN=C(N)N)NC(=O)[C@H](CC(C)C)NC(=O)[C@@H](Cc1c[nH]c2ccccc12)NC(=O)[C@H](Cc1ccc(O)cc1)NC(=O)[C@H](CO)NC(=O)[C@@H](Cc1cccc2ccccc12)NC(=O)CCc1ccc(F)cc1`, the Kb was 0.00708 nM.

As for `CC(C)C[C@H](NC(=O)[C@@H](CCCCNC(=O)c1cccnc1)NC(=O)[C@H](Cc1ccc(O)cc1)N(C)C(=O)[C@H](CO)NC(=O)[C@@H](Cc1cccc2ccccc12)NC(=O)CCc1ccc(F)cc1)C(=O)N[C@@H](CCCCNC(C)C)C(=O)N1CCC[C@H]1C(=O)N[C@H](C)C(N)=O` ({Propanoyl(3-(4-F-phenyl))}-[d1Nal]S[NMeY][dK](Nicotinoyl)L[Lys(iPr)]P[dA]-NH2) [listing 1 of 2 here], the Kb is 0.00741 nM.

Take `CCNC(=O)[C@@H]1CCCN1C(=O)[C@H](CCCN=C(N)N)NC(=O)[C@H](CC(C)C)NC(=O)[C@@H](CCCCNC(=O)c1cccnc1)NC(=O)[C@H](Cc1ccc(O)cc1)N(C)C(=O)[C@H](CO)NC(=O)[C@@H](Cc1c[nH]c2ccccc12)NC(=O)CCc1ccc(F)cc1F`: the Kb was 0.00891 nM.

For `CCNC(=O)[C@@H]1CCCN1C(=O)[C@H](CCCN=C(N)N)NC(=O)[C@H](CC(C)C)NC(=O)[C@@H](Cc1c[nH]c2ccccc12)NC(=O)[C@H](Cc1ccc(O)cc1)N(C)C(=O)[C@H](CO)NC(=O)[C@@H](Cc1c[nH]c2ccccc12)NC(=O)CCc1ccc(Cl)cc1`, the Kb was 0.00398 nM.

In the case of `CCNC(=O)[C@@H]1CCCN1C(=O)[C@H](CCCN=C(N)N)NC(=O)[C@H](CC(C)C)NC(=O)[C@@H](Cc1c[nH]c2ccccc12)NC(=O)[C@H](Cc1ccc(O)cc1)NC(=O)[C@H](CO)NC(=O)[C@H](Cc1ccc(O)cc1)NC(=O)CCc1ccc(Cl)cc1` ({Propanoyl(3-(4-Cl-Ph))}-YSY[dW]LRP-NHEt), the Kb was 0.851 nM.

For the compound `CCNC(=O)[C@@H]1CCCN1C(=O)[C@H](CCCN=C(N)N)NC(=O)[C@H](CC(C)C)NC(=O)[C@@H](Cc1c[nH]c2ccccc12)NC(=O)[C@H](Cc1ccc(O)cc1)NC(=O)[C@H](CO)NC(=O)[C@H](Cc1c[nH]c2ccccc12)NC(=O)CCc1ccccc1F`, the Kb was 0.447 nM.

Turning to `CCNC(=O)[C@@H]1CCCN1C(=O)[C@H](CCCN=C(N)N)NC(=O)[C@H](CC(C)C)NC(=O)[C@@H](Cc1c[nH]c2ccccc12)NC(=O)[C@H](Cc1ccc(O)cc1)NC(=O)[C@@H]1CC(O)CN1C(=O)[C@@H](Cc1c[nH]c2ccccc12)NC(=O)CCc1ccc(F)cc1` (stereo not given in full), the Kb is 20.9 nM.

As for `CCNC(=O)[C@@H]1CCCN1C(=O)[C@H](CCCN=C(N)N)NC(=O)[C@H](CC(C)C)NC(=O)[C@@H](Cc1c[nH]c2ccccc12)NC(=O)[C@H](Cc1ccc(O)cc1)NC(=O)[C@H](CO)NC(=O)[C@H](Cc1c[nH]c2ccccc12)NC(=O)CCc1ccc(C(F)(F)F)cc1`, the Kb was 0.955 nM.

Regarding `CCNC(=O)[C@@H]1CCCN1C(=O)[C@H](CCCN=C(N)N)NC(=O)[C@H](CC(C)C)NC(=O)[C@@H](Cc1c[nH]c2ccccc12)NC(=O)[C@H](Cc1ccc(O)cc1)NC(=O)[C@H](CO)NC(=O)[C@@H](Cc1c[nH]c2ccccc12)NC(=O)c1cc2cc(F)ccc2[nH]1`, the Kb is 41.7 nM.

Regarding `CCNC(=O)[C@@H]1CCCN1C(=O)[C@H](CCCN=C(N)N)NC(=O)[C@H](CC(C)C)NC(=O)[C@@H](Cc1c[nH]c2ccccc12)NC(=O)[C@H](Cc1ccc(O)cc1)NC(=O)[C@H](CO)NC(=O)[C@H](Cc1c[nH]c2ccccc12)NC(=O)[C@H](Cc1ccccc1)NC(C)=O`, the Kb is 9.55 nM.

As for `CCNC(=O)[C@@H]1CCCN1C(=O)[C@H](CCCN=C(N)N)NC(=O)[C@H](CC(C)C)NC(=O)[C@@H](Cc1c[nH]c2ccccc12)NC(=O)[C@H](Cc1ccc(O)cc1)NC(=O)[C@H](CO)NC(=O)[C@@H](Cc1c[nH]c2ccccc12)NC(=O)c1cc2ccccc2[nH]1`, the Kb is 0.851 nM.

With `CCNC(=O)[C@@H]1CCCN1C(=O)[C@H](CCCN=C(N)N)NC(=O)[C@H](CC(C)C)NC(=O)[C@@H](Cc1c[nH]c2ccccc12)NC(=O)[C@H](Cc1ccc(O)cc1)N(C)C(=O)[C@H](CO)NC(=O)[C@@H](Cc1c[nH]c2ccccc12)NC(=O)CCc1ccc(F)cc1`, the Kb is 0.00708 nM.

Another assay is filed under the species Rattus norvegicus. Nature of the assay: Effective dose required for maximal release of histamine from rat peritoneal mast cells. In kind it is functional. To be noted: read-out: ED50 (the source's name). The procedure, abridged:
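Rat peritoneal mast cells; histamine release measured. ED50 is the antagonist dose giving 50% of maximal histamine release, in micrograms per milliliter. All compounds tested as TFA salts.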
Turning to `CC(C)C[C@H](NC(=O)[C@@H](CCCCNC(=O)c1cccnc1)NC(=O)[C@H](Cc1ccc(O)cc1)N(C)C(=O)[C@H](CO)NC(=O)[C@@H](Cc1cccc2ccccc12)NC(=O)CCc1ccc(F)cc1)C(=O)N[C@@H](CCCCNC(C)C)C(=O)N1CCC[C@H]1C(=O)N[C@H](C)C(N)=O` ({Propanoyl(3-(4-F-phenyl))}-[d1Nal]S[NMeY][dK](Nicotinoyl)L[Lys(iPr)]P[dA]-NH2) [listing 2 of 2 here], the EC50 is 10.3 µg/mL (≈ 7.84 µM).

`CC(=O)N[C@H](Cc1ccc2ccccc2c1)C(=O)N[C@H](Cc1ccc(Cl)cc1)C(=O)N[C@H](Cc1cccnc1)C(=O)N[C@@H](CO)C(=O)N(C)[C@@H](Cc1ccc(O)cc1)C(=O)N[C@H](CCCCNC(=O)c1cccnc1)C(=O)N[C@@H](CC(C)C)C(=O)N[C@@H](CCCCNC(C)C)C(=O)N1CCC[C@H]1C(=O)N[C@H](C)C(N)=O` (Ac-[d2Nal][dPhe(4-Cl)][d3Pal]S[NMeY][dK](Nicotinoyl)L[Lys(iPr)]P[dA]-NH2): the EC50 was found to be 10 µg/mL (≈ 6.51 µM).

In the case of `CCNC(=O)[C@@H]1CCCN1C(=O)[C@H](CCCN=C(N)N)NC(=O)[C@H](CC(C)C)NC(=O)[C@@H](CCCCNC(=O)c1cccnc1)NC(=O)[C@H](Cc1ccc(O)cc1)N(C)C(=O)[C@H](CO)NC(=O)[C@@H](Cc1c[nH]c2ccccc12)NC(=O)CCc1ccc(F)cc1`, the EC50 is < 0.1 µg/mL.

A further assay is filed under the species Rattus norvegicus. Description: Percentage suppression of the LH in castrated rat after 2 hr of doing.
Details: not given
The compound `CCNC(=O)[C@@H]1CCCN1C(=O)[C@H](CCCN=C(N)N)NC(=O)[C@H](CC(C)C)NC(=O)[C@@H](Cc1c[nH]c2ccccc12)NC(=O)[C@H](Cc1ccc(O)cc1)NC(=O)[C@H](CO)NC(=O)[C@@H](Cc1c[nH]c2ccccc12)NC(=O)CCc1ccc(F)cc1` showed a Supression of 88%.

Compound `CCNC(=O)[C@@H]1CCCN1C(=O)[C@H](CCCN=C(N)N)NC(=O)[C@H](CC(C)C)NC(=O)[C@@H](CCCCNC(=O)c1cccnc1)NC(=O)[C@H](Cc1ccc(O)cc1)N(C)C(=O)[C@H](CO)NC(=O)[C@@H](Cc1c[nH]c2ccccc12)NC(=O)CCc1ccc(F)cc1` had a Supression of 90%.
